Data from ChEMBL document CHEMBL5356993, “Novel pyrazolo[3,4-d]pyrimidine derivatives: design, synthesis, anticancer evaluation, VEGFR-2 inhibition, and antiangiogenic activity” (RSC Med Chem, 2023).

What was measured:
Format in all cases: functional
Conditions in all cases: read-out: GI
SF-295 = test: Antiproliferative activity against human SF-295 cells assessed as cell growth inhibition at 10 uM incubated for 48 hrs by SRB assay relative to control
In short: (§1)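 Cells plated in 96-well plates at […] cells/well and preincubated 24 h at 37 °C, 5% CO2. Time-zero plates were TCA-fixed. Compound was diluted in medium with 50 µg/mL gentamicin and cells exposed for 48 h. Adherent cells fixed with 10% final TCA; suspension cells with 16% final TCA. Plates stained with 0.4% SRB in 1% acetic acid, dye solubilized in 10 mM Trizma, absorbance read at 515 nm. Percent growth calculated against time-zero and control.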

OVCAR-8 = test: Antiproliferative activity against human OVCAR-8 cells assessed as cell growth inhibition at 10 uM incubated for 48 hrs by SRB assay relative to control
786-0 = test: Antiproliferative activity against human 786-0 cells assessed as cell growth inhibition at 10 uM incubated for 48 hrs by SRB assay relative to control
PC-3 = test: Antiproliferative activity against human PC-3 cells assessed as cell growth inhibition at 10 uM incubated for 48 hrs by SRB assay relative to control
SF-268 = test: Antiproliferative activity against human SF-268 cells assessed as cell growth inhibition at 10 uM incubated for 48 hrs by SRB assay relative to control
CCRF-CEM = test: Antiproliferative activity against human CCRF-CEM cells assessed as cell growth inhibition at 10 uM incubated for 48 hrs by SRB assay relative to control; in short: as §1
CAKI-1 = test: Antiproliferative activity against human CAKI-1 cells assessed as cell growth inhibition at 10 uM incubated for 48 hrs by SRB assay relative to control
SK-MEL-5 = test: Antiproliferative activity against human SK-MEL-5 cells assessed as cell growth inhibition at 10 uM incubated for 48 hrs by SRB assay relative to control; in short: as §1
NCI-H322M = test: Antiproliferative activity against human NCI-H322M cells assessed as cell growth inhibition at 10 uM incubated for 48 hrs by SRB assay relative to control
NCI-H460 = test: Antiproliferative activity against human NCI-H460 cells assessed as cell growth inhibition at 10 uM incubated for 48 hrs by SRB assay relative to control
SNB-19 = test: Antiproliferative activity against human SNB-19 cells assessed as cell growth inhibition at 10 uM incubated for 48 hrs by SRB assay relative to control
In short: (§2)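 Cells pre-incubated 24 h at 37°C, 5% CO2, then exposed to compound (DMSO stock diluted in medium with 50 µg/mL gentamicin) for 48 h. Adherent cells fixed with cold TCA (final 10%, 60 min, 4°C); suspension cells fixed with 16% TCA final. Stained with 0.4% SRB in 1% acetic acid for 10 min, dye solubilized in 10 mM Trizma base, absorbance read at 515 nm. Growth calculated against time-zero and untreated control plates.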

Hs-578T = test: Antiproliferative activity against human Hs-578T cells assessed as cell growth inhibition at 10 uM incubated for 48 hrs by SRB assay relative to control; in short: as §1
HCT-116 = test: Antiproliferative activity against human HCT-116 cells assessed as cell growth inhibition at 10 uM incubated for 48 hrs by SRB assay relative to control
UACC-257 = test: Antiproliferative activity against human UACC-257 cells assessed as cell growth inhibition at 10 uM incubated for 48 hrs by SRB assay relative to control; in short: as §2
KM12 = test: Antiproliferative activity against human KM12 cells assessed as cell growth inhibition at 10 uM incubated for 48 hrs by SRB assay relative to control; in short: as §1
SK-OV-3 = test: Antiproliferative activity against human SK-OV-3 cells assessed as cell growth inhibition at 10 uM incubated for 48 hrs by SRB assay relative to control; in short: as §1
Malme-3M = test: Antiproliferative activity against human Malme-3M cells assessed as cell growth inhibition at 10 uM incubated for 48 hrs by SRB assay relative to control
SK-MEL-28 = test: Antiproliferative activity against human SK-MEL-28 cells assessed as cell growth inhibition at 10 uM incubated for 48 hrs by SRB assay relative to control; in short: as §1
HL-60(TB) = test: Antiproliferative activity against human HL-60(TB) cells assessed as cell growth inhibition at 10 uM incubated for 48 hrs by SRB assay relative to control
In short: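 Cells were plated at […] cells/well and preincubated 24 h at 37°C, 5% CO2, with time-zero plates TCA-fixed. Compound was diluted from DMSO stock in medium with 50 µg/mL gentamicin, then exposed for 48 h. Settled suspension cells were fixed with 80% TCA (final 16%), stained with 0.4% SRB and solubilized in 10 mM Trizma, A515. Growth was taken relative to Tz and control.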

NCI-H226 = test: Antiproliferative activity against human NCI-H226 cells assessed as cell growth inhibition at 10 uM incubated for 48 hrs by SRB assay relative to control; in short: as §1
K562 = test: Antiproliferative activity against human K562 cells assessed as cell growth inhibition at 10 uM incubated for 48 hrs by SRB assay relative to control
DU-145 = test: Antiproliferative activity against human DU-145 cells assessed as cell growth inhibition at 10 uM incubated for 48 hrs by SRB assay relative to control
RPMI-8226 = test: Antiproliferative activity against human RPMI-8226 cells assessed as cell growth inhibition at 10 uM incubated for 48 hrs by SRB assay relative to control
NCI-H23 = test: Antiproliferative activity against human NCI-H23 cells assessed as cell growth inhibition at 10 uM incubated for 48 hrs by SRB assay relative to control
SW-620 = test: Antiproliferative activity against human SW620 cells assessed as cell growth inhibition at 10 uM incubated for 48 hrs by SRB assay relative to control; in short: as §2
COLO 205 = test: Antiproliferative activity against human COLO 205 cells assessed as cell growth inhibition at 10 uM incubated for 48 hrs by SRB assay relative to control
NCI-H522 = test: Antiproliferative activity against human NCI-H522 cells assessed as cell growth inhibition at 10 uM incubated for 48 hrs by SRB assay relative to control; in short: as §1
U-251 = test: Antiproliferative activity against human U-251 cells assessed as cell growth inhibition at 10 uM incubated for 48 hrs by SRB assay relative to control; in short: as §2
EKVX = test: Antiproliferative activity against human EKVX cells assessed as cell growth inhibition at 10 uM incubated for 48 hrs by SRB assay relative to control
MOLT-4 = test: Antiproliferative activity against human MOLT-4 cells assessed as cell growth inhibition at 10 uM incubated for 48 hrs by SRB assay relative to control
TK-10 = test: Antiproliferative activity against human TK-10 cells assessed as cell growth inhibition at 10 uM incubated for 48 hrs by SRB assay relative to control; in short: as §2
SK-MEL-2 = test: Antiproliferative activity against human SK-MEL-2 cells assessed as cell growth inhibition at 10 uM incubated for 48 hrs by SRB assay relative to control; in short: as §1

| Compound | inhibition of growth at 10 µM (SF-295) [%] | inhibition of growth at 10 µM (OVCAR-8) [%] | inhibition of growth at 10 µM (786-0) [%] | inhibition of growth at 10 µM (PC-3) [%] | inhibition of growth at 10 µM (SF-268) [%] | inhibition of growth at 10 µM (CCRF-CEM) [%] | inhibition of growth at 10 µM (CAKI-1) [%] | inhibition of growth at 10 µM (SK-MEL-5) [%] | inhibition of growth at 10 µM (NCI-H322M) [%] | inhibition of growth at 10 µM (NCI-H460) [%] | inhibition of growth at 10 µM (SNB-19) [%] | inhibition of growth at 10 µM (Hs-578T) [%] | inhibition of growth at 10 µM (HCT-116) [%] | inhibition of growth at 10 µM (UACC-257) [%] | inhibition of growth at 10 µM (KM12) [%] | inhibition of growth at 10 µM (SK-OV-3) [%] | inhibition of growth at 10 µM (Malme-3M) [%] | inhibition of growth at 10 µM (SK-MEL-28) [%] | inhibition of growth at 10 µM (HL-60(TB)) [%] | inhibition of growth at 10 µM (NCI-H226) [%] | also measured |
| --- | --- | --- | --- | --- | --- | --- | --- | --- | --- | --- | --- | --- | --- | --- | --- | --- | --- | --- | --- | --- | --- |
| CC(=O)Nc1ccc(-n2c(C)nc3c(cnn3-c3ccccc3)c2=O)cc1 | 36.5 | 20 | < 15 | 30.3 | < 15 | 30.8 | 31.1 | 77.4 | < 15 | < 15 | 16.4 | < 15 | 28.9 | 41.7 | < 15 | < 15 | 22.3 | < 15 | 28.3 | 33.5 | inhibition of growth at 10 µM (K562): 55.4%; inhibition of growth at 10 µM (DU-145): 17.8%; inhibition of growth at 10 µM (RPMI-8226): 47.5%; inhibition of growth at 10 µM (NCI-H23): 31.7%; inhibition of growth at 10 µM (SW-620): < 15%; inhibition of growth at 10 µM (COLO 205): < 15%; inhibition of growth at 10 µM (NCI-H522): 25%; inhibition of growth at 10 µM (U-251): < 15%; inhibition of growth at 10 µM (EKVX): 66.8%; inhibition of growth at 10 µM (MOLT-4): 43.6%; inhibition of growth at 10 µM (TK-10): 20.4%; inhibition of growth at 10 µM (SK-MEL-2): 24.3% |
| Cc1nc2c(cnn2-c2ccccc2)c(=O)n1-c1ccc(NC(=O)c2ccccc2)cc1 | 46.5 | 38.4 | 20.4 | 29.5 | 21.5 | 49.5 | 33.4 | 76.2 | < 15 | 27.9 | 23.6 | 28.9 | 41.9 | 46.9 | 24.7 | 19 | 29.8 | < 15 | 18.5 | 44.7 | inhibition of growth at 10 µM (K562): 66.8%; inhibition of growth at 10 µM (DU-145): 18.6%; inhibition of growth at 10 µM (RPMI-8226): 43.6%; inhibition of growth at 10 µM (NCI-H23): 45.5%; inhibition of growth at 10 µM (SW-620): < 15%; inhibition of growth at 10 µM (COLO 205): 20.2%; inhibition of growth at 10 µM (NCI-H522): 20.7%; inhibition of growth at 10 µM (U-251): < 15%; inhibition of growth at 10 µM (EKVX): 65.7%; inhibition of growth at 10 µM (MOLT-4): 68.1%; inhibition of growth at 10 µM (TK-10): 18.6%; inhibition of growth at 10 µM (SK-MEL-2): < 15% |
